Screening results from PubChem BioAssay.
MBD2 inh: inhibitors of MBD2 binding to methylated DNA, primary screen, biochemical, TR-FRET, DNA-binding domain, human. Methyl-CpG-binding domain protein 2 (Homo sapiens), Q9UBB5. MBD2 binding to methylated oligonucleotide. inhibition, % at 4.4 µM. 0.31% of 370,000 active. AID 686964, 2013; in the data active = inhibition above about 13%
LEDGF integ inh: blockers of LEDGF/p75-dependent integrase strand transfer – biochemical, TR-FRET, high throughput, primary screen | AID 743269, 2014 | inhibition, % at 3.7 µM | HIV-1 integrase (with human LEDGF/p75) | 0.64% of 370,000 active | TR-FRET IN-LEDGF/p75 DNA integration, Eu/Cy5;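 active = inhibition above the screen-wide mean plus 3 SD, cut at about 13% in these data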;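 also: signal is the Cy5 over europium emission ratio at 671 and 618 nm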
TDP2 absorb: human TDP2 enzyme inhibitors, primary screen, biochemical, epi absorbance, recombinant enzyme. T5PNP hydrolysis, p-nitrophenol absorbance 415 nm. 0.34% of 370,000 active. AID 720702, 2013. inhibition, % at 12.8 µM. Tyrosyl-DNA phosphodiesterase 2 (Homo sapiens), O95551;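 active = inhibition above the mean of all tested compounds plus 3 SD, set per campaign, cut at about 25% in these data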
Target sequence (O95551 whole entry, looked up): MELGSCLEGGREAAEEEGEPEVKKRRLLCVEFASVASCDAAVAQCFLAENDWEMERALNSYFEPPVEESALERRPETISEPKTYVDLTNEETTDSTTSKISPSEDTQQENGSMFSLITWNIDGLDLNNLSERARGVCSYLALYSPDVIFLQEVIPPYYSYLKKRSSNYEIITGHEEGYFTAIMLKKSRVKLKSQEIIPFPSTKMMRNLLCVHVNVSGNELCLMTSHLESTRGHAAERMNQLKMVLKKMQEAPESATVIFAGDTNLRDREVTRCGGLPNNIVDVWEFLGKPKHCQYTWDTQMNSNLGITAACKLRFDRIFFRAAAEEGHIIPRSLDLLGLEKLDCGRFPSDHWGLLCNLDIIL
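Test system: human TDP2 enzyme; Input: 120 nM TDP2 per well; Buffer or medium: Mg2+-containing Tris-HCl buffer, pH 7.5; Reagent: 5 mM T5PNP; Dosing: 12.8 µM single point, 1% DMSO; Incubation: reaction 2 h, 37 °C; Detection: p-Nitrophenol epi absorbance; Read-out: % inhibition relative to enzyme-containing and enzyme-free wells; Replicates: single well per compound.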
UHRF1 binding: UHRF1 methylated DNA binding inhibitors, primary screen, counter-screen for MBD2 inhibitor project, biochemical, TR-FRET, human UHRF1, single concentration; E3 ubiquitin-protein ligase UHRF1 (Homo sapiens), Q96T88; UHRF1 binding to methylated oligo; AID 687016, 2013; 0.75% of 370,000 active; inhibition, % at 4.4 µM; in the data active = inhibition above about 21%;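 also: UHRF1 SRA domain binding a hemimethylated CpG hairpin DNA probe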
TDP2 inh conf: human TDP2 enzyme inhibitors, retest, confirmation, biochemical, epi absorbance, recombinant enzyme | shares compounds with TDP2 absorb | absorbance read-out | inhibition, % at 12.8 µM | 22% of 1,100 active | AID 743263, 2014; in the data active = inhibition above about 25%
Large screens that a line does not name were inactive (follow-up assays come after a bar, where shown); ! = repeats disagree. Only some compounds are listed: those with a hit (about 1.6% of all), similar ones and a draw of the others.

COc1cccc(C(C(=O)NC(C)(C)C)N(Cc2ccc(C)cc2)C(=O)CCC(=O)Nc2cc(C)on2)c1OC (stereo not drawn)	TDP2 absorb 31 | TDP2 inh conf inactive
CCN(CC)C1CCN(Cc2c(C(=O)N3CCCCCCC3)nc3ccc(Cl)cn23)C1 (stereo not drawn)	none
C[C@H](O)[C@@H]1CN2CCc3ccc(-c4ccc5c(c4)OCO5)cc3[C@@H]2C[C@@H]1N(C)CC1CCCCC1	none
Brc1cc2c(cc1CN1CCc3ccccc3C1)OCO2	TDP2 absorb 26 | TDP2 inh conf inactive
CCOC(=O)c1ccc(NC(=O)CCC(=O)NCc2ccco2)cc1	none
Cc1cc(C)c(C#N)c(N2CCN(c3ccc(F)cc3)CC2)n1	TDP2 absorb 36 | TDP2 inh conf inactive
O=C(Nc1c(-c2ccccc2)[nH][nH]c1=O)c1ccccc1	TDP2 absorb 35 | TDP2 inh conf inactive
C[C@H]1[C@@H](OC(=O)NCc2ccc(Cl)cc2)CC[C@@]23CCCN2C(=O)CCC[C@@H]13	none
COc1cc2oc3cc(C#Cc4ccc(N)cc4)ccc3c(=O)c2cc1OC	none
O=C(CN1CCC(NC(=O)Nc2ccc(Cl)cc2)CC1)Nc1ccc2c(c1)OCCO2	none
COc1ccc(OC)c(NC(=O)c2cc(S(=O)(=O)NCc3ccco3)ccc2F)c1	none
CCN1CCN(Cc2ccc(OC)c(OCc3ccccc3)c2)CC1	none
C[C@H]1CN([C@@H](C)CO)C(=O)CCCn2cc(nn2)CO[C@@H]1CN(C)C(=O)C1CC1	none
CCn1cc(S(=O)(=O)Nc2ncccn2)cn1	TDP2 absorb 25 | TDP2 inh conf inactive
O=C(c1ccccc1F)N1CCC(N2CCCCCC2)CC1	none
CCOc1ccccc1NC(=O)c1cc(S(=O)(=O)NCc2ccco2)ccc1F	TDP2 absorb 26 | TDP2 inh conf inactive
CCN1CCN(CC#CCOc2ccccc2OC)CC1	TDP2 absorb 29 | TDP2 inh conf inactive
CCOc1ccc(N2CC(C(=O)N3CCN(C(=O)c4ccco4)CC3)CC2=O)cc1 (stereo not drawn)	TDP2 absorb 26 | TDP2 inh conf inactive
Cc1nc2ccccc2c(=O)n1/N=C/c1ccccc1O	none
Cc1ccc(C(c2c(C)[nH][nH]c2=O)c2c(C)[nH][nH]c2=O)cc1	TDP2 absorb 33 | TDP2 inh conf inactive
COc1ccc(C(=O)NCC(O)CN2CCOCC2)cc1[N+](=O)[O-] (stereo not drawn)	TDP2 absorb 25 | TDP2 inh conf inactive
CCCCCOc1ccc(CSCCNC(=S)Nc2ccccc2)cc1	TDP2 absorb 37 | TDP2 inh conf inactive
COc1cc(CNc2ccc(N3CCOCC3)cc2)cc(Br)c1OC	none
CS(=O)(=O)c1ccc2nc(NC(=O)c3ccccc3)sc2c1	none
Nc1ccc(C(=O)N/N=C/c2cn(Cc3ccc(F)cc3)c3ccccc23)cc1	none
CCCN1CCCCC(NC(=O)OC(C)(C)C)C1=O (stereo not drawn)	none
Cc1cc(=O)n(-c2ccccc2Cl)[nH]1	TDP2 absorb 59 | TDP2 inh conf inactive
CCOc1ccc(N2CC(C(=O)N3CCCC3)CC2=O)cc1 (stereo not drawn)	none
CCOCC(=O)Nc1c(C(=O)OCC)oc2ccccc12	none
COc1cccc(CC(=O)OCC(=O)NC2(C#N)CCCC2)c1	none
O=C(Nc1cccc(F)c1)O[C@@H]1CC[C@@]23CCCN2C(=O)CCC[C@H]3C1	none
O=C(CN1CCC(NC(=O)Nc2ccc3c(c2)OCO3)CC1)Nc1ccc2c(c1)OCCO2	none
CC1CCN(C2CCN(C(=O)c3ccccc3F)CC2)CC1	TDP2 absorb 28 | TDP2 inh conf inactive
COCC(=O)NCC1CCN(C(=O)C(=O)c2cccs2)CC1	none
COc1ccccc1-c1ccc(SCC(=O)NC2CCCC2)nn1	TDP2 absorb 37 | TDP2 inh conf inactive
COc1ccc2c(c1)CNC2CS(=O)(=O)NCc1ccccc1 (stereo not drawn)	none
Nc1ccc(C#Cc2ccc3c(=O)c4ccccc4oc3c2)cc1	TDP2 absorb 27, UHRF1 binding 23 | TDP2 inh conf inactive
O=C(CSc1nnc(-c2cccs2)n1Cc1ccco1)Nc1ccc(Oc2ccccc2)cc1	none
COc1cc(/C=C(\C#N)C(=O)NCC2CCCO2)ccc1OCC(=O)O (stereo not drawn)	none
O=S(=O)(c1ccc(-c2ccon2)s1)N1CCN(CCN2CCOCC2)CC1	none
O=C(Nc1c(-c2ccc(Cl)cc2)[nH][nH]c1=O)c1ccc(Br)cc1	TDP2 absorb 38 | TDP2 inh conf inactive
COc1cc(C)ccc1OCC(=O)OCC(=O)c1cc(C)n(CC2CCCO2)c1C (stereo not drawn)	none
O=C(NC1CC2CCCC(C1)N2C(=O)Nc1cccc(F)c1)C1CC1 (stereo not drawn)	TDP2 absorb 28 | TDP2 inh conf inactive
CCOC(=O)C1=C(Cc2ccc(C)cc2)C(=O)c2ccccc2C1=O	TDP2 absorb 31 | TDP2 inh conf 27
CCCCOCCCNC(=O)C[C@H]1C[C@@]2(C(=O)OC)C(=C[C@H](C(C)(C)C)O[C@@H]2C)N(Cc2ccc3c(c2)OCO3)C1=O	none
CCCN1CC(=O)N2[C@H](C[C@@]3(n4ccc5ccccc54)c4ccccc4N(S(=O)(=O)c4ccccc4)[C@@H]23)C1=O	none
OCCNc1ncnc2c1sc1nc(N3CCOCC3)c3c(c12)CCC3	TDP2 absorb 27 | TDP2 inh conf inactive
Cc1cc(=O)n(CCCc2ccccc2)[nH]1	TDP2 absorb 37 | TDP2 inh conf inactive
NS(=O)(=O)c1ccc(NC(=O)/C=C/c2ccco2)cc1	TDP2 absorb 32 | TDP2 inh conf inactive
O=C(Nc1c(-c2ccccc2)[nH][nH]c1=O)c1cccc(C(F)(F)F)c1	TDP2 absorb 26 | TDP2 inh conf inactive
CCCC1=[N+](CC(=O)c2ccc(Br)cc2)CCn2cccc21	TDP2 absorb 30 | TDP2 inh conf inactive
CCOC(=O)C1=C(C)N(c2ccccc2)C(=O)/C1=C\c1cccs1	none
COc1cc(NCCCNC(C)C)c2nccc(C)c2c1	TDP2 absorb 28 | TDP2 inh conf 28
O=C(NC1(O)C(=O)c2ccccc2C1=O)c1ccccc1	TDP2 absorb 54 | TDP2 inh conf 84
